Source: ChEMBL document CHEMBL1123999, “Synthesis and antiviral activity of certain 4- and 4,5-disubstituted 7-[(2-hydroxyethoxy)methyl]pyrrolo[2,3-d]pyrimidines” (J Med Chem, 1988)

Experiments:
Human betaherpesvirus 5 [1] = assay: Inhibitory concentration against human cytomegalovirus (HCMV) in plaque reduction assay; assay type: functional, organism-based
Method in brief: (§1)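 HFF monolayers were infected with the Towne strain of HCMV (plaque-purified isolate P0), about 50 PFU in a 0.2 mL inoculum. Compounds were dissolved in the overlay medium, with 100 μM the highest concentration tested. Plaques were counted. I50 was taken from linear regression of percent inhibition against log concentration. Acyclovir, ganciclovir and vidarabine served as positive controls.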

HFF = assay: Cytotoxicity against uninfected human foreskin fibroblast(HFF cells); assay type: functional, cell-based
Method in brief: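 Uninfected HFF monolayers in the HCMV plaque assay. Drug-induced cytopathology was scored visually at 35- and 60-fold magnification, on a 0 to 4+ scale, on the day of staining for plaque enumeration. I50 was taken from linear regression of percent inhibition against log concentration.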

[2] = Cytotoxicity against uninfected monkey kidney cells (BSC-1); assay type: functional, cell-based; settings: Cercopithecidae
Method in brief: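 Uninfected BSC-1 (African green monkey kidney) monolayers, grown in MEM with Earle salts plus 10% FBS, in the HSV-1 plaque assay. Cytopathology was scored visually at 35- and 60-fold magnification, on a 0 to 4+ scale, on the day of staining for plaques. I50 was taken from regression of percent inhibition against log concentration.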

Human alphaherpesvirus 1 = assay: Inhibitory concentration against HSV-1 in plaque reduction assay
Human betaherpesvirus 5 [3] = assay: Inhibitory concentration against human cytomegalovirus (HCMV) in plaque reduction assay at 100 uM concentration; assay type: functional, organism-based; settings: read-out: I50; method in brief: as §1
[4] = Cytotoxicity against human neoplastic cell line(KB cells); assay type: functional, cell-based; settings: read-out: I50
Method in brief: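 KB cells (human epidermoid oral carcinoma) grown in MEM with Hanks salts plus 5% fetal bovine serum. Uptake of radioactive precursors into DNA, RNA and protein was measured. I50 values came from linear regression of percent inhibition against log concentration. The three I50 values (DNA, RNA, protein) were averaged. Positive controls were acyclovir, ganciclovir and vidarabine.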

[5] = Inhibition against human neoplastic cell line(KB cells); assay type: functional, cell-based; settings: read-out: I50
Method in brief: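 KB cells (human epidermoid oral carcinoma) grown in MEM with Hanks salts plus 5% fetal bovine serum. Cytotoxicity read as inhibition of radioactive precursor incorporation into DNA, RNA and protein. I50 for each of the three came from linear regression of percent inhibition against log drug concentration, and the three I50s were averaged. Highest concentration tested 100 μM.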

Row | Compound | IC50 (Human betaherpesvirus 5 [1]) [µM] | IC50 (HFF) [µM] | IC50 [2] [µM] | IC50 (Human alphaherpesvirus 1) [µM] | IC50 (Human betaherpesvirus 5 [1]; read-out: I50) [µM] | IC50 (HFF; read-out: I50) [µM] | other results
1 | CSc1ncnc2c1c(Br)cn2[C@@H]1O[C@H](CO)[C@@H](O)[C@H]1O | > 100 | > 100 | – | – | – | – | –
2 | OC[C@H]1O[C@@H](n2ccc3c(N4CCCCC4)ncnc32)[C@H](O)[C@@H]1O | > 100 | > 100 | – | – | – | – | –
3 | CNc1ncnc2c1ccn2COCCO | > 100 | > 100 | > 100 | > 100 | – | – | –
4 | CN(C)c1ncnc2c1ccn2COCCO | > 100 | > 100 | > 100 | > 100 | – | – | –
5 | CCNc1ncnc2c1c(Cl)cn2COCCO | > 100 | > 100 | > 100 | > 100 | – | – | –
6 | CNc1ncnc2c1c(Cl)cn2COCCO | > 100 | > 100 | > 100 | > 100 | – | – | –
7 | COc1ncnc2c1ccn2COCCO | – | > 100 | > 100 | > 100 | – | – | IC50 (Human betaherpesvirus 5 [3]): > 100 µM
8 | CCNc1ncnc2c1c(Br)cn2COCCO | > 100 | > 100 | > 320 | > 320 | – | – | –
9 | CNc1ncnc2c1ccn2[C@@H]1O[C@H](CO)[C@@H](O)[C@H]1O | 37 | > 100 | – | – | – | – | –
10 | CN(C)c1ncnc2c1ccn2[C@@H]1O[C@H](CO)[C@@H](O)[C@H]1O | – | – | – | – | 1.2 | 2 | –
11 | OC[C@H]1O[C@@H](n2cc(I)c3c(Cl)ncnc32)[C@H](O)[C@@H]1O | – | – | – | – | 31 | 13 | –
12 | COc1ncnc2c1ccn2[C@@H]1O[C@H](CO)[C@@H](O)[C@H]1O | – | – | – | – | 10 | 46 | –
13 | OCCOCn1cc(Br)c2c(Cl)ncnc21 | > 100 | > 100 | > 100 | > 100 | – | – | –
14 | OC[C@H]1O[C@@H](n2ccc3c(S)ncnc32)[C@H](O)[C@@H]1O | > 100 | > 100 | – | – | – | – | –
15 | C[Se]c1ncnc2c1ccn2C1O[C@H](CO)[C@@H](O)[C@H]1O (some centres undefined) | 4 | 1.5 | – | – | – | – | –
16 | NNc1ncnc2c1ccn2C1O[C@H](CO)[C@@H](O)[C@H]1O (some centres undefined) | – | – | – | – | 4 | 2 | –
17 | OC[C@H]1OC(n2ccc3cncnc32)[C@H](O)[C@@H]1O (some centres undefined) | 0.4 | 2 | – | – | – | – | –
18 | CN(C)c1ncnc2c1c(Br)cn2C1O[C@H](CO)[C@@H](O)[C@H]1O (some centres undefined) | 16 | 10 | – | – | – | – | –

Row | Compound | IC50 (Human betaherpesvirus 5 [1]) [µM] | IC50 (HFF) [µM] | IC50 [2] [µM] | IC50 (Human alphaherpesvirus 1) [µM] | IC50 (Human betaherpesvirus 5 [1]; read-out: I50) [µM] | IC50 (HFF; read-out: I50) [µM] | other results
19 | CNc1ncnc2c1c(Br)cn2C1O[C@H](CO)[C@@H](O)[C@H]1O (some centres undefined) | – | – | – | – | > 100 | > 100 | –
20 | OC[C@H]1OC(n2cc(Br)c3c(Cl)ncnc32)[C@H](O)[C@@H]1O (some centres undefined) | – | – | – | – | 29 | 31 | –
21 | OC[C@H]1OC(n2cc(Br)c3c(S)ncnc32)[C@H](O)[C@@H]1O (some centres undefined) | 39 | > 100 | – | – | – | – | –
22 | OC[C@H]1OC(n2ccc3c(SC4C=CC=CC=C4)ncnc32)[C@H](O)[C@@H]1O (some centres undefined) | > 100 | > 100 | – | – | – | – | –
23 | OC[C@H]1OC(n2cc(Br)c3cncnc32)[C@H](O)[C@@H]1O (some centres undefined) | – | – | – | – | 23 | 31 | –
24 | Nc1ncnc2c1c(Br)cn2[C@@H]1O[C@H](CO)[C@@H](O)[C@H]1O | – | – | – | – | 0.5 | 4.5 | IC50 [4]: 2.3 µM
25 | Nc1ncnc2c1c(I)cn2COCCO | 24 | 100 | > 100 | 100 | – | – | IC50 [5]: 1.2 µM
26 | CNc1ncnc2c1c(Br)cn2COCCO | > 100 | > 100 | > 100 | > 100 | – | – | –
27 | Nc1ncnc2c1c(Cl)cn2COCCO | 16 | > 100 | > 100 | 77 | – | – | IC50 [5]: 0.82 µM
28 | Nc1ncnc2c1c(Br)cn2COCCO | 3.9 | 100 | > 100 | 16 | – | – | IC50 [4]: 100 µM
29 | OCCOCn1cc(I)c2c(Cl)ncnc21 | > 100 | > 100 | > 100 | > 100 | – | – | –
30 | OCCOCn1cc(Cl)c2c(Cl)ncnc21 | > 100 | > 100 | > 100 | > 100 | – | – | –
31 | Nc1ncnc2c1c(Cl)cn2[C@@H]1O[C@H](CO)[C@@H](O)[C@H]1O | – | – | – | – | 4.4 | 10 | IC50 [4]: 6.5 µM
32 | Nc1nc2c(ncn2COCCO)c(=O)[nH]1 [ACYCLOVIR] | 63 | > 100 | > 100 | 2.6 | – | – | –
33 | Nc1nc2c(ncn2COC(CO)CO)c(=O)[nH]1 [GANCICLOVIR] | 8.8 | > 100 | > 100 | 3 | – | – | –
34 | O=c1[nH]cnc2c1ccn2[C@@H]1O[C@H](CO)[C@@H](O)[C@H]1O [IMMUNICILLIN H] | – | – | – | – | 3.5 | 10 | –
35 | Nc1ncnc2c1c(I)cn2[C@@H]1O[C@H](CO)[C@@H](O)[C@H]1O [IODOTUBERCIDIN] | – | – | – | – | 0.4 | 2 | IC50 [4]: 2.1 µM
36 | Nc1ncnc2c1ccn2[C@@H]1O[C@H](CO)[C@@H](O)[C@H]1O [TUBERCIDIN] | 0.5 | 0.4 | – | – | – | – | IC50 [4]: 0.6 µM
